In ChEMBL document CHEMBL4818983, “Structure-activity relationship and hypoglycemic activity of tricyclic matrines with advantage of treating diabetic nephropathy” (Eur J Med Chem, 2020):

System: HepG2
Experiment: Increase in glucose consumption in human HepG2 cells assessed as Gx/GDMSO ratio at 25 uM by glucose oxidase assay
Assay type: functional
Procedure, shortened: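 HepG2 glucose consumption screen. Test compounds at 25 μM, metformin at 5 mM. Activity expressed as ratio of glucose consumption to DMSO-treated cells (Gx/G_DMSO).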

## COC(=O)CCC[C@@H]1[C@H]2CCCN3CCC[C@H](CN1S(=O)(=O)c1ccccc1C(F)(F)F)[C@@H]23
  Ratio: 1.23

## CN(C)c1nnc(CCC[C@@H]2[C@H]3CCCN4CCC[C@@H](CN2S(=O)(=O)c2cccc(C(F)(F)F)c2)[C@@H]34)s1
  Ratio: 0.97

## O=S(=O)(c1ccc(C(F)(F)F)cc1)N1C[C@@H]2CCCN3CCC[C@@H]([C@H]23)[C@H]1CCCCO
  Ratio: 1.04

## Cc1ccc(S(=O)(=O)N2C[C@@H]3CCCN4CCC[C@@H]([C@H]34)[C@H]2CCCC(=O)O)cc1
  Ratio: 0.87

## CCCC[C@@H]1[C@H]2CCCN3CCC[C@H](CN1S(=O)(=O)c1cccc(C(F)(F)F)c1)[C@@H]23
  Ratio: 1.2

## Nc1nnc(CCC[C@@H]2[C@H]3CCCN4CCC[C@@H](CN2S(=O)(=O)c2cccc(C(F)(F)F)c2)[C@@H]34)o1
  Ratio: 1.34

## Cc1ccc(S(=O)(=O)N2C[C@H]3CCCN4CCC[C@@H]([C@H]34)[C@H]2CCCCO)cc1
  Ratio: 1.12

## CCCC[C@@H]1[C@H]2CCCN3CCC[C@@H](CN1C(=O)Nc1c(C)cccc1C)[C@@H]23
  Ratio: 1.14

## O=C(O)CCC[C@@H]1[C@H]2CCCN3CCC[C@@H](CN1S(=O)(=O)c1ccc(C(F)(F)F)cc1)[C@@H]23
  Ratio: 1.03

## O=S(=O)(c1ccccc1C(F)(F)F)N1C[C@H]2CCCN3CCC[C@@H]([C@H]23)[C@H]1CCCCO
  Ratio: 1.24

## CCCC[C@@H]1[C@H]2CCCN3CCC[C@H](CN1S(=O)(=O)c1ccc(C(F)(F)F)cc1)[C@@H]23
  Ratio: 1.17

## Nc1nnc(CCC[C@@H]2[C@H]3CCCN4CCC[C@@H](CN2S(=O)(=O)c2cccc(C(F)(F)F)c2)[C@@H]34)s1
  Ratio: 1.04

## O=S(=O)(c1cccc(C(F)(F)F)c1)N1C[C@H]2CCCN3CCC[C@@H]([C@H]23)[C@H]1CCCCO
  Ratio: 1.25

## O=C(O)CCC[C@@H]1[C@H]2CCCN3CCC[C@H](CN1S(=O)(=O)c1ccccc1C(F)(F)F)[C@@H]23
  Ratio: 1.12

## O=S(=O)(c1ccc(C(F)(F)F)cc1)N1C[C@H]2CCCN3CCC[C@@H]([C@H]23)[C@H]1CCCCO
  Ratio: 1.06

## CCNc1nnc(CCC[C@@H]2[C@H]3CCCN4CCC[C@@H](CN2S(=O)(=O)c2ccc(C)cc2)[C@@H]34)s1
  Ratio: 0.79

## CCCC[C@@H]1[C@H]2CCCN3CCC[C@@H](CN1S(=O)(=O)c1ccc(C)cc1)[C@@H]23
  Ratio: 1.03

## CCCC[C@@H]1[C@H]2CCCN3CCC[C@@H](CN1C(=O)Nc1ccc(C)cc1)[C@@H]23
  Ratio: 1.04

## O=C(O)CCC[C@@H]1[C@H]2CCCN3CCC[C@H](CN1S(=O)(=O)c1ccc(C(F)(F)F)cc1)[C@@H]23
  Ratio: 0.99

## CCCC[C@@H]1[C@H]2CCCN3CCC[C@@H](CN1C(=O)Nc1ccc(OC(F)(F)F)cc1)[C@@H]23
  Ratio: 1.07

## COC(=O)CCC[C@@H]1[C@H]2CCCN3CCC[C@H](CN1S(=O)(=O)c1ccc(C)cc1)[C@@H]23
  Ratio: 1.14

## CNc1nnc(CCC[C@@H]2[C@H]3CCCN4CCC[C@@H](CN2S(=O)(=O)c2cccc(C(F)(F)F)c2)[C@@H]34)s1
  Ratio: 0.86

## O=C(O)CCC[C@@H]1[C@H]2CCCN3CCC[C@H](CN1S(=O)(=O)c1cccc(C(F)(F)F)c1)[C@@H]23
  Ratio: 1.16

## O=C1CCC[C@@H]2[C@H]3CCCN4CCC[C@H](CN12)[C@@H]34 [SOPHORIDINE]
  Ratio: 1.22

## CCCC[C@@H]1[C@H]2CCCN3CCC[C@@H](CN1C(=O)Nc1ccc(C(F)(F)F)cc1)[C@@H]23
  Ratio: 1.08

## Nc1nnc(CCC[C@@H]2[C@H]3CCCN4CCC[C@@H](CN2S(=O)(=O)c2ccc(C(F)(F)F)cc2)[C@@H]34)o1
  Ratio: 1.18

## CCCC[C@@H]1[C@H]2CCCN3CCC[C@@H](CN1C(=O)Nc1cccc(C)c1)[C@@H]23
  Ratio: 1.32

## CCCC[C@@H]1[C@H]2CCCN3CCC[C@H](CN1S(=O)(=O)c1ccc(C)cc1)[C@@H]23
  Ratio: 1.07

## O=C(O)C[C@@H]1[C@H]2CCCN3CCC[C@@H](CN1S(=O)(=O)c1cccc(C(F)(F)F)c1)[C@@H]23
  Ratio: 1.06

## CC(=O)Nc1nnc(CCC[C@@H]2[C@H]3CCCN4CCC[C@@H](CN2S(=O)(=O)c2cccc(C(F)(F)F)c2)[C@@H]34)s1
  Ratio: 0.89

## CC[C@@H]1[C@H]2CCCN3CCC[C@@H](CN1S(=O)(=O)c1ccccc1C(F)(F)F)[C@@H]23
  Ratio: 1.26

## O=S(=O)(c1ccc(C(F)(F)F)cc1)N1C[C@@H]2CCCN3CCC[C@@H]([C@H]23)[C@H]1CCCCN=C=S
  Ratio: 1.02

## O=C1C=CC[C@@H]2[C@H]3CCCN4CCC[C@@H](CN12)[C@@H]34 [SOPHOCARPINE]
  Ratio: 1.11

## CCCC[C@@H]1[C@H]2CCCN3CCC[C@@H](CN1C(=O)Nc1cccc(C(F)(F)F)c1)[C@@H]23
  Ratio: 1

## CCCC[C@@H]1[C@H]2CCCN3CCC[C@@H](CN1C(=O)Nc1ccccc1C)[C@@H]23
  Ratio: 1.3

## CCCC[C@@H]1[C@H]2CCCN3CCC[C@H](CN1S(=O)(=O)c1ccccc1C(F)(F)F)[C@@H]23
  Ratio: 1.26

## CCCC[C@@H]1[C@H]2CCCN3CCC[C@@H](CN1C(=O)Nc1ccc(F)cc1)[C@@H]23
  Ratio: 1.02

## O=C1CCC[C@@H]2[C@H]3CCCN4CCC[C@@H](CN12)[C@@H]34 [MATRINE]
  Ratio: 1.26

## CC[C@@H]1[C@H]2CCCN3CCC[C@@H](CN1S(=O)(=O)c1ccc(C(F)(F)F)cc1)[C@@H]23
  Ratio: 1.32

## COC(=O)CCC[C@@H]1[C@H]2CCCN3CCC[C@H](CN1S(=O)(=O)c1ccc(C(F)(F)F)cc1)[C@@H]23
  Ratio: 1.13

## CCCC[C@@H]1[C@H]2CCCN3CCC[C@@H](CN1C(=O)Nc1ccccc1C(F)(F)F)[C@@H]23
  Ratio: 1.03

## COC(=O)CCC[C@@H]1[C@H]2CCCN3CCC[C@H](CN1S(=O)(=O)c1cccc(C(F)(F)F)c1)[C@@H]23
  Ratio: 1.21

## CCCC[C@@H]1[C@H]2CCCN3CCC[C@@H](CN1S(=O)(=O)c1ccccc1C(F)(F)F)[C@@H]23
  Ratio: 1.01

## Cc1ccc(S(=O)(=O)N2C[C@@H]3CCCN4CCC[C@@H]([C@H]34)[C@H]2CCCCO)cc1
  Ratio: 1.16
